What all share (format): functional
Test [1] deals with Streptococcus pneumoniae. The test is described as follows: In vitro inhibitory activity against Streptococcus pneumoniae (032UC1). The procedure, abridged:
(§1)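 Two-fold agar dilution on Mueller-Hinton agar (pH 7.4). Inoculum from overnight plate cultures suspended in Mueller-Hinton broth, adjusted to 10^9 CFU/mL, diluted 1:200 and spotted by multipoint inoculator at about 10^4 CFU/spot. Plates incubated 37 °C for 20 h. MIC taken as lowest concentration with no visible growth.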

Test [2] has as its system Staphylococcus aureus. The test is described as follows: In vitro inhibitory activity against Staphylococcus aureus (011UC4). The method, boiled down:
as §1

In test [3] the test system is Staphylococcus aureus. The test is described as follows: In vitro inhibitory activity against Staphylococcus aureus (EryRc 011CB20). The procedure, abridged:
as §1

The subject of a further test is Escherichia coli. Description: In vitro inhibitory activity against Escherichia coli (250 UC5). The procedure, abridged:
as §1

The test system of test [4] is Staphylococcus epidermidis. The test is described as follows: In vitro inhibitory activity against Staphylococcus epidermidis (EryRi 012GO11i). The procedure, abridged:
as §1

The subject of test [5] is Haemophilus influenzae. Description: In vitro inhibitory activity against Haemophilus influenzae (351CB12). The method, boiled down: as §1
The next test concerns Streptococcus pyogenes. The test is described as follows: In vitro inhibitory activity against Streptococcus pyogenes (02A1UC1). The method, boiled down: as §1
In test [6] the test system is Haemophilus influenzae. Description: In vitro inhibitory activity against Haemophilus influenzae (351HT3). The procedure, abridged: as §1
In test [7] the test system is Streptococcus pneumoniae. Description: In vitro inhibitory activity against Streptococcus pneumoniae (EryRi 030SJ5i). The method, boiled down:
as §1

The subject of test [8] is Streptococcus pneumoniae. The test is described as follows: In vitro inhibitory activity against Streptococcus pneumoniae (EryRc 030SJ1). The method, boiled down: as §1
Test [9] concerns Staphylococcus aureus. Description: In vitro inhibitory activity against Staphylococcus aureus (EryRi 011GO25i). The method, boiled down:
as §1

Test [10] concerns Mus musculus. The test is described as follows: In Vivo evaluation for its effective dose against Streptococcus pneumoniae (030SJ6 EryRc). The procedure, abridged:
(§2)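 Male Charles River CD1 mice, 20-22 g, 10 per dose group, infected intraperitoneally with 0.5 mL diluted overnight broth culture (physiological buffer or 5% hog mucine) at 10-100 times the minimal lethal dose. Compound suspended in carboxymethylcellulose, 0.5 mL given orally immediately and 4 h postinfection. Survival followed 8-10 days; ED50 (unitary dose protecting 50% from death) by Litchfield-Wilcoxon probit method.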

Test [11] deals with Mus musculus. The test is described as follows: In Vivo evaluation for its effective dose against Streptococcus pneumoniae (030SJ1 EryRc). The procedure, abridged:
as §2

In test [12] the test system is Staphylococcus sp. Description: In vitro inhibitory activity against Staphylococci EryRi (65).
Test [13] deals with Mus musculus. Description: In Vivo evaluation for its effective dose against Streptococcus pneumoniae (030RO1 EryRi). The procedure, abridged: as §2
For test [14], the system named is Streptococcus sp. Description: In vitro inhibitory activity against Streptococci EryR (27).
For test [15], the system named is Streptococcus sp. Description: In vitro inhibitory activity against Streptococci EryRi (98).
For test [16], the system named is Haemophilus. The test is described as follows: In vitro inhibitory activity against Haemophilus AmpS (43).
The test system of test [17] is Enterococcus. The test is described as follows: In vitro inhibitory activity against enterococci EryRc (13).
In test [18] the test system is Enterococcus. Description: In vitro inhibitory activity against enterococci EryRi (19).
For test [19], the system named is Mus musculus. Description: In Vivo evaluation for its effective dose against Streptococcus pneumoniae (030Cr29 EryRc). The method, boiled down:
as §2

Test [20] is described as follows: In vitro inhibitory activity against Pneumococci PenR (65).
Test [21] deals with Haemophilus. Description: In vitro inhibitory activity against Haemophilus AmpR (37).
For test [22], the system named is Mus musculus. Description: In Vivo evaluation for its effective dose against Staphylococcus aureus (011GO25 EryRi. The procedure, abridged: as §2
Test [23] can be described thus: In vitro inhibitory activity against Pneumococci EryRc (34).
In test [24] the test system is Staphylococcus sp. Description: In vitro inhibitory activity against Staphylococci Staphylococci EryRc (23).
The subject of test [25] is Mus musculus. Description: In Vivo evaluation for its effective dose against Streptococcus pneumoniae (030MV2 EryRc). The method, boiled down:
as §2

Molecules are shown by their SMILES. Converted amounts (≈) assume the structure as drawn.

Regarding `CC[C@H]1OC(=O)[C@H](C)C(=O)[C@H](C)[C@@H](O[C@@H]2O[C@H](C)C[C@H](N(C)C)[C@H]2O)[C@](C)(OC)C[C@@H](C)/C(=N\O[C@@H]2CCCNC2)[C@H](C)[C@@H](O)[C@]1(C)O`, the MIC against Streptococcus pneumoniae [1] was 0.08 µg/mL (≈ 0.117 µM); with Staphylococcus aureus [2], 0.15 µg/mL (≈ 0.219 µM); against Staphylococcus aureus [3], 40 µg/mL (≈ 58.3 µM); in the test on Escherichia coli, 40 µg/mL (≈ 58.3 µM); in test [4], 0.6 µg/mL (≈ 0.875 µM); against Haemophilus influenzae [5], 0.6 µg/mL (≈ 0.875 µM). Also, the MIC against Streptococcus pyogenes came to 0.04 µg/mL (≈ 0.0583 µM); in the test with Haemophilus influenzae [6], 2.5 µg/mL (≈ 3.64 µM); in the test on Streptococcus pneumoniae [7] it was 0.3 µg/mL (≈ 0.437 µM); against Streptococcus pneumoniae [8], 0.3 µg/mL (≈ 0.437 µM); against Staphylococcus aureus [9], 2.5 µg/mL (≈ 3.64 µM).
`CO[C@@H]1[C@@H](OC2OC(C)C(OC3CC(C)(O)C(OC(=O)CC(C)C)C(C)O3)C(N(C)C)C2O)[C@@H](CC=O)C[C@@H](C)[C@@H](O)/C=C/C=C/C[C@@H](C)OC(=O)C[C@H]1OC(C)=O` (some centres undefined): the ED50 in the test on Mus musculus [10], in the test on Mus musculus [11], in the test with Mus musculus [13], with Mus musculus [19], with Mus musculus [22] and with Mus musculus [25] was greater than 100 mg/kg in each case. Moreover, the MIC50 (commonly the lowest concentration that inhibits either 50% of growth or 50% of the strains tested, depending on the study) was found to be 1.2 µg/mL (≈ 1.45 µM) in the test with Staphylococcus sp. [12]; 5 µg/mL (≈ 6.04 µM) in the test with Streptococcus sp. [14]; 5 µg/mL (≈ 6.04 µM) with Streptococcus sp. [15]; 5 µg/mL (≈ 6.04 µM) in the test on Haemophilus [16]; 40 µg/mL (≈ 48.3 µM) with Enterococcus [17]; 1.2 µg/mL (≈ 1.45 µM) in the test on Enterococcus [18]. In addition, the MIC50 stood at 0.3 µg/mL (≈ 0.362 µM) in [20], 5 µg/mL (≈ 6.04 µM) against Haemophilus [21], 20 µg/mL (≈ 24.2 µM) in test [23] and 40 µg/mL (≈ 48.3 µM) against Staphylococcus sp. [24]. Besides, the MIC90 (commonly an inhibitory concentration at the 90% level, which refers to growth in some studies and to a panel of isolates in others) amounted to 2.5 µg/mL (≈ 3.02 µM) against Staphylococcus sp. [12]; 40 µg/mL (≈ 48.3 µM) against Streptococcus sp. [14]; 40 µg/mL (≈ 48.3 µM) with Streptococcus sp. [15]; 20 µg/mL (≈ 24.2 µM) in the test with Haemophilus [16]; 40 µg/mL (≈ 48.3 µM) against Enterococcus [17]; 1.2 µg/mL (≈ 1.45 µM) against Enterococcus [18]. Also, the MIC90 in [20] stood at 40 µg/mL (≈ 48.3 µM); against Haemophilus [21], 20 µg/mL (≈ 24.2 µM); in test [23], 40 µg/mL (≈ 48.3 µM); in the test on Staphylococcus sp. [24], 40 µg/mL (≈ 48.3 µM).
As for `CC[C@H]1OC(=O)[C@H](C)C(=O)[C@H](C)[C@@H](O[C@@H]2O[C@H](C)C[C@H](N(C)C)[C@H]2O)[C@](C)(OC)C[C@@H](C)/C(=N\OCCN(C)C)[C@H](C)[C@@H](O)[C@]1(C)O`, the MIC against Streptococcus pneumoniae [1] turned out to be 0.15 µg/mL (≈ 0.223 µM); in the test with Staphylococcus aureus [2], 0.08 µg/mL (≈ 0.119 µM); against Staphylococcus aureus [3], 40 µg/mL (≈ 59.4 µM); with Escherichia coli, 40 µg/mL (≈ 59.4 µM); in [4], 20 µg/mL (≈ 29.7 µM); with Haemophilus influenzae [5], 20 µg/mL (≈ 29.7 µM). The MIC against Streptococcus pyogenes worked out at 0.01 µg/mL (≈ 0.0148 µM); against Haemophilus influenzae [6] it was 20 µg/mL (≈ 29.7 µM); against Streptococcus pneumoniae [7], 0.15 µg/mL (≈ 0.223 µM); with Streptococcus pneumoniae [8], 2.5 µg/mL (≈ 3.71 µM); in the test on Staphylococcus aureus [9], 1.2 µg/mL (≈ 1.78 µM).
With `CC[C@H]1OC(=O)[C@H](C)C(=O)[C@H](C)[C@@H](O[C@@H]2O[C@H](C)C[C@H](N(C)C)[C@H]2O)[C@](C)(OC)C[C@@H](C)C(=O)[C@H](C)[C@H]2N(CCCCc3ccnc4c(OC)cccc34)C(=O)O[C@]12C`, the MIC was 0.02 µg/mL (≈ 0.0242 µM) in the test on Streptococcus pneumoniae [1]; 0.08 µg/mL (≈ 0.0968 µM) against Staphylococcus aureus [2]; 40 µg/mL (≈ 48.4 µM) against Staphylococcus aureus [3]; 40 µg/mL (≈ 48.4 µM) against Escherichia coli; 0.08 µg/mL (≈ 0.0968 µM) in test [4]; 2.5 µg/mL (≈ 3.03 µM) against Haemophilus influenzae [5]. Besides, the MIC was 0.02 µg/mL (≈ 0.0242 µM) with Streptococcus pyogenes; 2.5 µg/mL (≈ 3.03 µM) in the test with Haemophilus influenzae [6]; 0.08 µg/mL (≈ 0.0968 µM) in the test on Streptococcus pneumoniae [7]; 20 µg/mL (≈ 24.2 µM) against Streptococcus pneumoniae [8]; 0.3 µg/mL (≈ 0.363 µM) against Staphylococcus aureus [9].
